The results in this text go back to ChEMBL document CHEMBL2150951, “Studies on the antimicrobial properties of N-acylated ciprofloxacins” (2012).

Assay [1] has as its system Bacillus anthracis. Kind of assay: Antibacterial activity against Bacillus anthracis sterne at 50 ug per disc by Kirby-Bauer disc diffusion assay. It counts as functional. The note with it: read-out: DIZ. Put shortly: (§1)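 Kirby-Bauer disk diffusion with 50 µg compound per 6 mm paper disk. Organisms were grown and plated by an earlier method. The zone-of-inhibition diameter was recorded to the nearest mm and averaged over three independent experiments. No zone was reported as 6 mm, the disk diameter.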

A short description of assay [2]: Antibacterial activity against Bartonella henselae ATCC 49882 after 7 days by agar dilution method. It counts as functional, Bartonella henselae str. Houston-1. The note with it: ATCC 49882, 168 h. Put shortly:
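Agar dilution on chocolate agar containing compound at 10.0, 1.0 and 0.1 µg/ml, with 2-fold steps at and below 1.0 µg/ml for compounds active there. Controls were DMSO-only and drug-free plates. 25 µl of a McFarland 2.0 suspension in heart infusion broth was spotted and incubated 7 days at 37 °C in 5% CO2. Growth was scored +/− on duplicate plates; triplicate results were averaged.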

Assay [3] concerns Bartonella quintana. Kind of assay: Antibacterial activity against Bartonella quintana ATCC VR358 at 20 ug per disc after 7 days by Kirby-Bauer disc diffusion assay. It counts as functional. The note with it: ATCC VR358, 168 h, read-out: DIZ. The method, boiled down: (§2)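 Each paper disk was loaded with 20 µl of a 1 mg/ml solution, dried for 20 min and stored desiccated at 4 °C. Growth from 4-day plates was suspended in heart infusion broth to McFarland 2.0 and swabbed onto chocolate agar (heart infusion agar base with 5% bovine hemoglobin). Plates were incubated 1 week at 37 °C in 5% CO2. Zone diameter was read to the nearest mm, in triplicate and averaged.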

Assay [4] is described as follows: Antibacterial activity against Bartonella henselae Houston-1 infected in human HMEC1 cells assessed as intracellular bacterial load at 0.1 ug/mL incubated for 96 hrs followed by compound washout measured after 7 days relative to control. It counts as functional, Bartonella henselae str. Houston-1. Put shortly:
(§3)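 HMEC-1 cells grown in MCDB131 with 10% FBS, EGF and hydrocortisone were infected with B. henselae Houston-1 at MOI 100 for 4 h. Extracellular bacteria were killed with gentamicin (200 µg/ml, 1 h), then compound was added at 0.1 or 1.0 µg/ml for 96 h. After washing, cells were lysed with 0.1% saponin and lysates plated on chocolate agar for 7 days. CFU are given as a percentage of the media-only control.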

The nature of assay [5]: Antibacterial activity against Bartonella henselae Houston-1 infected in human HMEC1 cells assessed as intracellular bacterial load at 1 ug/mL incubated for 96 hrs followed by compound washout measured after 7 days relative to control. It counts as functional, Bartonella henselae str. Houston-1. The method, boiled down: as §3
Assay [6] concerns Bartonella elizabethae. Kind of assay: Antibacterial activity against Bartonella elizabethae F9251 at 20 ug per disc after 7 days by Kirby-Bauer disc diffusion assay. It counts as functional. The note with it: F9251, 168 h, read-out: DIZ. Put shortly: as §2
The subject of assay [7] is Staphylococcus aureus. Kind of assay: Antibacterial activity against methicillin-resistant Staphylococcus aureus isolate CBD 635 at 50 ug per disc by Kirby-Bauer disc diffusion assay. It counts as functional. The note with it: read-out: DIZ. The method, boiled down: as §1
For assay [8], the system named is Escherichia coli. Kind of assay: Antibacterial activity against Escherichia coli DH5alpha at 50 ug per disc by Kirby-Bauer disc diffusion assay. The conditions noted are these: DH5[alpha], read-out: DIZ. It counts as functional. Put shortly: (§4)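 Disks carried 50 µg of compound. Zone diameter was measured to the nearest mm and averaged over three independent experiments. A value of 6 mm, the disk diameter, was recorded where no inhibition was seen.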

The test system of assay [9] is Bartonella vinsonii. Kind of assay: Antibacterial activity against Bartonella vinsonii ATCC VR152 at 20 ug per disc after 7 days by Kirby-Bauer disc diffusion assay. It counts as functional. The note with it: ATCC VR152, 168 h, read-out: DIZ. The method, boiled down: as §2
Assay [10] relates to Enterococcus faecalis. Kind of assay: Antibacterial activity against Enterococcus faecalis DS16 at 50 ug per disc by Kirby-Bauer disc diffusion assay. It counts as functional. The conditions noted are these: read-out: DIZ. Put shortly: as §4
Assay [11] in a line: Antibacterial activity against Bartonella henselae ATCC 49882 at 20 ug per disc after 7 days by Kirby-Bauer disc diffusion assay. It counts as functional, Bartonella henselae str. Houston-1. The conditions noted are these: ATCC 49882, 168 h, read-out: DIZ. The method, boiled down: as §2
Assay [12] deals with Staphylococcus aureus. The assay is described as follows: Antibacterial activity against methicillin-resistant Staphylococcus aureus ATCC 43300. It counts as functional. The method, boiled down:
(§5)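 MIC against S. aureus strains was run by an earlier published procedure, tested in triplicate. Values were averaged and expressed as µg/ml of compound.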

For assay [13], the system named is Staphylococcus aureus. The assay is described as follows: Antibacterial activity against methicillin-susceptible Staphylococcus aureus SH1000. It counts as functional. Put shortly: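 MIC in µg/ml, tested in triplicate and averaged, with ciprofloxacin as positive control.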
For assay [14], the system named is Staphylococcus aureus. The assay is described as follows: Antibacterial activity against methicillin-resistant Staphylococcus aureus isolate CBD 635. It counts as functional. The method, boiled down:
as §5

The test system of assay [15] is Bartonella henselae. The assay is described as follows: Antibacterial activity against Bartonella henselae infected in african green monkey Vero cells by immunofluorescence staining. It counts as functional.
The test system of assay [16] is Staphylococcus aureus. Kind of assay: Antibacterial activity against methicillin-susceptible Staphylococcus aureus SH1000 at 2 fold MIC by serial dilution method. It counts as functional. The method, boiled down: (§6)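 Tryptic soy agar contained compound at 1x, 1.5x, 2.0x or 2.5x the measured MSSA MIC. Cells from 1 ml of an overnight MSSA broth culture were pelleted, resuspended in 100 µl TSB and spread with glass beads. Inoculum cfu was counted by serial dilution onto drug-free agar. Total colonies from at least 3 replicates are reported; frequency is colonies divided by total inoculum.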

Assay [17] deals with Staphylococcus aureus. Kind of assay: Antibacterial activity against methicillin-susceptible Staphylococcus aureus SH1000 at MIC by serial dilution method. It counts as functional. Put shortly: as §6
The subject of assay [18] is Staphylococcus aureus. The assay is described as follows: Antibacterial activity against methicillin-susceptible Staphylococcus aureus SH1000 at 1.5 fold MIC by serial dilution method. It counts as functional. The method, boiled down: as §6
In assay [19] the test system is Staphylococcus aureus. The assay is described as follows: Antibacterial activity against methicillin-susceptible Staphylococcus aureus SH1000 at 2.5 fold MIC by serial dilution method. It counts as functional. The method, boiled down:
as §6

The test system of assay [20] is Escherichia coli. The assay is described as follows: Inhibition of Escherichia coli DNA gyrase-mediated formation of supercoiled form of pUC19 at 1 to 100 ug/mL by gel electrophoresis. The method, boiled down:
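Relaxed circular pUC19 was incubated with purified E. coli DNA gyrase and compound for 1 h at 37 °C. Relaxed and supercoiled DNA were resolved and quantified by gel electrophoresis.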

Structures are written as SMILES. ≈ marks a conversion by molar mass, not a printed value. Calls of active or inactive are those of the source. No cut-off for these calls is given here.

Regarding `CC(C)CC(=O)N1CCN(c2cc3c(cc2F)c(=O)c(C(=O)O)cn3C2CC2)CC1`, the zone of inhibition at 50 µg/disc was 70 mm in assay [1], 28 mm in [7], 36 mm in [8] and 32 mm in assay [10]. Also, the MIC was 0.2 mg/L (≈ 0.481 µM) in assay [2], more than 100 mg/L in assay [12], more than 100 mg/L in assay [13] and more than 100 mg/L in assay [14]. Besides, the zone of inhibition at 20 µg/disc in assay [3] turned out to be 36 mm; in assay [6], 37 mm; in [9], 40 mm; in assay [11], 62 mm. For the same molecule, the Activity in [4] is recorded as 32%; in assay [5] it was “<=10%”.
For the molecule `C[C@H]1COc2c(N3CCN(C)CC3)c(F)cc3c(=O)c(C(=O)O)cn1c23.C[C@H]1COc2c(N3CCN(C)CC3)c(F)cc3c(=O)c(C(=O)O)cn1c23.O` [LEVOFLOXACIN], in assay [15], it took 0.84 mg/L to inhibit growth (MIC).
With `CCC(C)(C)C(=O)N1CCN(c2cc3c(cc2F)c(=O)c(C(=O)O)cn3C2CC2)CC1`, the zone of inhibition at 50 µg/disc in assay [1] was 57 mm; in assay [7] it was 31 mm; in assay [8] it was 38 mm; in [10], 45 mm. Moreover, the minimum inhibitory concentration (MIC) in assay [2] was 0.5 mg/L (≈ 1.16 µM); in [12], 1 mg/L (≈ 2.33 µM); in [13] it was 5 mg/L (≈ 11.6 µM); in [14], more than 100 mg/L. The zone of inhibition at 20 µg/disc in assay [3] was found to be 27 mm; in assay [6] it was 32 mm; in assay [9] it was 33 mm; in [11], 41 mm. For the same molecule, the Activity in assay [4] is given as 54%; in assay [5], “<=10%”.
On to `CCCCCCCCCC(=O)N1CCN(c2cc3c(cc2F)c(=O)c(C(=O)O)cn3C2CC2)CC1`, for which the result in [16], in assay [17], in assay [18] and in [19] was inactive. Further, the zone of inhibition at 50 µg/disc was 6 mm in assay [1], 34 mm in assay [7], 6 mm in assay [8] and 6 mm in [10]. Moreover, the MIC was 5 mg/L (≈ 10.3 µM) in [2], 10 mg/L (≈ 20.6 µM) in assay [12], 10 mg/L (≈ 20.6 µM) in assay [13] and more than 100 mg/L in assay [14]. The zone of inhibition at 20 µg/disc was found to be 11 mm in assay [3], 9 mm in assay [6], 9 mm in assay [9] and 10 mm in assay [11].
For the molecule `O=C(O)c1cn(C2CC2)c2cc(N3CCNCC3)c(F)cc2c1=O` [CIPROFLOXACIN], the zone of inhibition at 50 µg/disc in [1] came out at 42 mm; in assay [7] it was 6 mm; in assay [8], 43 mm; in assay [10], 31 mm. Further, the minimum inhibitory concentration (MIC) in [2] came out at 0.5 mg/L (≈ 1.51 µM); in [15] it was 15.2 mg/L (≈ 45.9 µM); in assay [12], 15 mg/L (≈ 45.3 µM); in assay [13], 10 mg/L (≈ 30.2 µM). For the same molecule, the zone of inhibition at 20 µg/disc was determined as 6 mm in [3], 58 mm in assay [6], 58 mm in [9] and 56 mm in [11]. In addition, the Activity result in assay [5] is on record as “<=10%”. For the same molecule, the CFU/ml in assay [19] is on record as 551.
The molecule `C[C@@H]1CN(c2c(F)c(N)c3c(=O)c(C(=O)O)cn(C4CC4)c3c2F)C[C@H](C)N1` [SPARFLOXACIN] returned a minimum inhibitory concentration (MIC) in assay [15] of 6.4 mg/L (≈ 16.3 µM).
On the same count and under the same terms, as for `CC1COc2c(N3CCN(C)CC3)c(F)cc3c(=O)c(C(=O)O)cn1c23` (centres undefined) [OFLOXACIN], the figure is 5.6 mg/L (≈ 15.5 µM).
Regarding `CC(=O)N1CCN(c2cc3c(cc2F)c(=O)c(C(=O)O)cn3C2CC2)CC1`, the CFU/ml amounted to 101 in assay [16], 90 in [17], 41 in assay [18] and 0 in assay [19]. For the same molecule, the zone of inhibition at 50 µg/disc came out at 89 mm in [1], 24 mm in [7], 60 mm in assay [8] and 48 mm in assay [10]. The zone of inhibition at 20 µg/disc was 6 mm in [3], 58 mm in assay [6] and 52 mm in assay [11]. For the same molecule, the figures for the Activity in assay [4] and in assay [5] were 54% and “<=10%”, respectively. In addition, in assay [20], the “gyrase inhibition (active/inactive)” value is “Active”. Moreover, the results for the MIC in assay [12], in [13] and in assay [14] were 10 mg/L (≈ 26.8 µM), 10 mg/L (≈ 26.8 µM) and more than 100 mg/L, respectively.
Regarding `CCCC(C)C(=O)N1CCN(c2cc3c(cc2F)c(=O)c(C(=O)O)cn3C2CC2)CC1` (centres undefined), the figures for the CFU/ml in assay [16], in assay [18] and in assay [19] were 4, 7 and 0, respectively. Besides, the zone of inhibition at 50 µg/disc in assay [1] was 67 mm; in [7], 33 mm; in [8] it was 33 mm; in assay [10], 33 mm. For the same molecule, the minimum inhibitory concentration (MIC) was 0.8 mg/L (≈ 1.86 µM) in assay [2], 1 mg/L (≈ 2.33 µM) in assay [12], 10 mg/L (≈ 23.3 µM) in [13] and more than 100 mg/L in assay [14]. The zone of inhibition at 20 µg/disc in assay [3] came out at 24 mm; in assay [6], 32 mm; in [9] it was 30 mm; in assay [11] it was 37 mm. Also, in assay [17], the outcome was inactive.
In the case of `CCC(=O)N1CCN(c2cc3c(cc2F)c(=O)c(C(=O)O)cn3C2CC2)CC1`, the zone of inhibition at 50 µg/disc in [1] was found to be 86 mm; in assay [7], 20 mm; in assay [8] it was 57 mm; in assay [10] it was 46 mm. For the same molecule, the MIC in [2] is 0.5 mg/L (≈ 1.29 µM); in assay [12] it was more than 100 mg/L; in assay [13], 40 mg/L (≈ 103 µM); in assay [14], more than 100 mg/L. Also, the zone of inhibition at 20 µg/disc in [3] is 58 mm; in assay [6], 57 mm; in [9] it was 60 mm; in assay [11] it was 56 mm. Further, the Activity result in [5] is “<=10%”. The CFU/ml in assay [19] worked out at 0. The “gyrase inhibition (active/inactive)” value in assay [20] was “Active”.
